Results: ChEMBL document CHEMBL1806394, “Synthesis, in vitro evaluation and molecular docking studies of new triazole derivatives as antifungal agents” (2011)
Converted amounts (≈) assume the structure as drawn.

Assays:
Type in all cases: functional
[1] = system: Candida albicans; assay: Antifungal activity against Candida albicans Y0109 by micro-broth dilution method
Outline: (§1)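 MIC80 determined by broth microdilution following NCCLS methods. C. albicans SC5314 and Y0109 and C. neoformans BLS108 served as quality-control strains and were included in every assay. Fluconazole, itraconazole, voriconazole and amphotericin B were run as positive controls.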

[2] = system: Cryptococcus neoformans; assay: Antifungal activity against Cryptococcus neoformans BLS108 by micro-broth dilution method; outline: as §1
[3] = system: Kluyveromyces marxianus; assay: Antifungal activity against Candida kefyr by micro-broth dilution method
[4] = system: Candida tropicalis; assay: Antifungal activity against Candida tropicalis by micro-broth dilution method; outline: as §1
[5] = system: Candida parapsilosis; assay: Antifungal activity against Candida parapsilosis by micro-broth dilution method; conditions: Lodderomyces parapsilosis; outline: as §1
[6] = system: Candida albicans; assay: Antifungal activity against Candida albicans SC5314 by micro-broth dilution method; outline: as §1
[7] = system: Trichophyton rubrum; assay: Antifungal activity against Trichophyton rubrum by micro-broth dilution method; outline: as §1
[8] = system: Aspergillus fumigatus; assay: Antifungal activity against Aspergillus fumigatus by micro-broth dilution method; outline: as §1

SMILES | MIC80 [1] [µg/mL] | MIC80 [2] [µg/mL] | MIC80 [3] [µg/mL] | MIC80 [4] [µg/mL] | MIC80 [5] [µg/mL] | MIC80 [6] [µg/mL] | MIC80 [7] [µg/mL] | MIC80 [8] [µg/mL]
O=C(Nc1ccc(-n2cnn(CC(O)(Cn3cncn3)c3ccc(F)cc3F)c2=O)cc1)c1ccc(Cl)cc1Cl (single isomer, unassigned) | 0.0625 (≈ 0.107 µM) | > 64 | 4 (≈ 6.82 µM) | 0.25 (≈ 0.426 µM) | 0.0156 (≈ 0.0266 µM) | 0.0625 (≈ 0.107 µM) | > 64 | > 64
C[C@@H](c1ncncc1F)[C@](O)(Cn1cncn1)c1ccc(F)cc1F [VORICONAZOLE] | 0.0039 (≈ 0.0112 µM) | 0.0039 (≈ 0.0112 µM) | 0.0039 (≈ 0.0112 µM) | 0.0039 (≈ 0.0112 µM) | 0.0039 (≈ 0.0112 µM) | 0.0039 (≈ 0.0112 µM) | 0.0156 (≈ 0.0447 µM) | 0.0039 (≈ 0.0112 µM)
Cc1cccc(/C=C/C(=O)Nc2ccc(-n3cnn(CC(O)(Cn4cncn4)c4ccc(F)cc4F)c3=O)cc2)c1C (single isomer, unassigned) | 4 (≈ 7 µM) | > 64 | > 64 | 16 (≈ 28 µM) | > 64 | 1 (≈ 1.75 µM) | > 64 | > 64
CCCCc1ccc(C(=O)Nc2ccc(-n3cnn(CC(O)(Cn4cncn4)c4ccc(F)cc4F)c3=O)cc2)cc1 (single isomer, unassigned) | 0.0156 (≈ 0.0272 µM) | > 64 | > 64 | 0.25 (≈ 0.436 µM) | 0.0625 (≈ 0.109 µM) | 0.0156 (≈ 0.0272 µM) | > 64 | > 64
O=C(/C=C/c1ccccc1F)Nc1ccc(-n2cnn(CC(O)(Cn3cncn3)c3ccc(F)cc3F)c2=O)cc1 (single isomer, unassigned) | 1 (≈ 1.78 µM) | > 64 | > 64 | 4 (≈ 7.12 µM) | 4 (≈ 7.12 µM) | 1 (≈ 1.78 µM) | > 64 | > 64
O=C(/C=C/c1ccc(Cl)c(Cl)c1)Nc1ccc(-n2cnn(CC(O)(Cn3cncn3)c3ccc(F)cc3F)c2=O)cc1 (single isomer, unassigned) | 4 (≈ 6.53 µM) | > 64 | > 64 | 4 (≈ 6.53 µM) | 64 (≈ 105 µM) | 4 (≈ 6.53 µM) | > 64 | > 64
OC(Cn1cncn1)(Cn1cncn1)c1ccc(F)cc1F [FLUCONAZOLE] | 0.25 (≈ 0.816 µM) | 1 (≈ 3.27 µM) | 4 (≈ 13.1 µM) | 1 (≈ 3.27 µM) | 0.25 (≈ 0.816 µM) | 0.25 (≈ 0.816 µM) | 1 (≈ 3.27 µM) | > 64
CCC(C)n1ncn(-c2ccc(N3CCN(c4ccc(OCC5COC(Cn6cncn6)(c6ccc(Cl)cc6Cl)O5)cc4)CC3)cc2)c1=O (stereo not drawn) [ITRACONAZOLE] | 0.0625 (≈ 0.0886 µM) | 0.0625 (≈ 0.0886 µM) | 0.0625 (≈ 0.0886 µM) | 0.0625 (≈ 0.0886 µM) | 0.0625 (≈ 0.0886 µM) | 0.0625 (≈ 0.0886 µM) | 0.0625 (≈ 0.0886 µM) | 0.0625 (≈ 0.0886 µM)
COc1cccc(C(=O)Nc2ccc(-n3cnn(CC(O)(Cn4cncn4)c4ccc(F)cc4F)c3=O)cc2)c1 (single isomer, unassigned) | 0.0625 (≈ 0.114 µM) | > 64 | 16 (≈ 29.2 µM) | 1 (≈ 1.83 µM) | 0.0625 (≈ 0.114 µM) | 0.0625 (≈ 0.114 µM) | > 64 | > 64
O=C(/C=C/c1cccc(Br)c1)Nc1ccc(-n2cnn(CC(O)(Cn3cncn3)c3ccc(F)cc3F)c2=O)cc1 (single isomer, unassigned) | 1 (≈ 1.61 µM) | 16 (≈ 25.7 µM) | > 64 | 1 (≈ 1.61 µM) | 16 (≈ 25.7 µM) | 1 (≈ 1.61 µM) | > 64 | > 64
Cc1ccc(/C=C/C(=O)Nc2ccc(-n3cnn(CC(O)(Cn4cncn4)c4ccc(F)cc4F)c3=O)cc2)cc1 (single isomer, unassigned) | 4 (≈ 7.17 µM) | > 64 | > 64 | 4 (≈ 7.17 µM) | > 64 | 1 (≈ 1.79 µM) | > 64 | > 64
O=C(Nc1ccc(-n2cnn(CC(O)(Cn3cncn3)c3ccc(F)cc3F)c2=O)cc1)c1ccccc1Br (single isomer, unassigned) | 4 (≈ 6.71 µM) | 16 (≈ 26.8 µM) | > 64 | 4 (≈ 6.71 µM) | 1 (≈ 1.68 µM) | 1 (≈ 1.68 µM) | > 64 | > 64
O=C(Nc1ccc(-n2cnn(CC(O)(Cn3cncn3)c3ccc(F)cc3F)c2=O)cc1)c1cccc(Cl)c1 (single isomer, unassigned) | 0.00024 (≈ 0.000435 µM) | 16 (≈ 29 µM) | 4 (≈ 7.25 µM) | 1 (≈ 1.81 µM) | 0.00024 (≈ 0.000435 µM) | 0.00024 (≈ 0.000435 µM) | > 64 | > 64
Cc1ccccc1C(=O)Nc1ccc(-n2cnn(CC(O)(Cn3cncn3)c3ccc(F)cc3F)c2=O)cc1 (single isomer, unassigned) | 0.0625 (≈ 0.118 µM) | > 64 | > 64 | 1 (≈ 1.88 µM) | 0.0156 (≈ 0.0293 µM) | 0.25 (≈ 0.47 µM) | > 64 | > 64
O=C(Nc1ccc(-n2cnn(CC(O)(Cn3cncn3)c3ccc(F)cc3F)c2=O)cc1)c1ccc(OC(F)(F)F)cc1 (single isomer, unassigned) | 1 (≈ 1.66 µM) | > 64 | > 64 | 64 (≈ 106 µM) | 1 (≈ 1.66 µM) | 0.25 (≈ 0.416 µM) | 4 (≈ 6.65 µM) | > 64
CCCc1ccc(C(=O)Nc2ccc(-n3cnn(CC(O)(Cn4cncn4)c4ccc(F)cc4F)c3=O)cc2)cc1 (single isomer, unassigned) | 1 (≈ 1.79 µM) | > 64 | > 64 | 1 (≈ 1.79 µM) | 4 (≈ 7.15 µM) | 0.0039 (≈ 0.00697 µM) | > 64 | > 64
Cc1ccc(C(=O)Nc2ccc(-n3cnn(CC(O)(Cn4cncn4)c4ccc(F)cc4F)c3=O)cc2)c(C)c1 (single isomer, unassigned) | 0.0625 (≈ 0.115 µM) | > 64 | 64 (≈ 117 µM) | 1 (≈ 1.83 µM) | 0.0625 (≈ 0.115 µM) | 0.0625 (≈ 0.115 µM) | > 64 | > 64
C[C@@H]1[C@H](O)[C@@H](C)/C=C/C=C/C=C/C=C/C=C/C=C/C=C/[C@H](O[C@@H]2O[C@H](C)[C@@H](O)[C@H](N)[C@@H]2O)C[C@@H]2O[C@](O)(C[C@@H](O)C[C@@H](O)[C@H](O)CC[C@@H](O)C[C@@H](O)CC(=O)O[C@H]1C)C[C@H](O)[C@H]2C(=O)O [AMPHOTERICIN B] | 0.25 (≈ 0.271 µM) | 1 (≈ 1.08 µM) | 0.25 (≈ 0.271 µM) | 1 (≈ 1.08 µM) | 0.25 (≈ 0.271 µM) | 0.25 (≈ 0.271 µM) | 4 (≈ 4.33 µM) | 1 (≈ 1.08 µM)
O=C(Nc1ccc(-n2cnn(CC(O)(Cn3cncn3)c3ccc(F)cc3F)c2=O)cc1)c1ccc(Cl)cc1 (single isomer, unassigned) | 1 (≈ 1.81 µM) | 0.0625 (≈ 0.113 µM) | 1 (≈ 1.81 µM) | 1 (≈ 1.81 µM) | 1 (≈ 1.81 µM) | 1 (≈ 1.81 µM) | > 64 | > 64
O=C(/C=C/c1cccc([N+](=O)[O-])c1)Nc1ccc(-n2cnn(CC(O)(Cn3cncn3)c3ccc(F)cc3F)c2=O)cc1 (single isomer, unassigned) | 0.00024 (≈ 0.000408 µM) | > 64 | 16 (≈ 27.2 µM) | 0.25 (≈ 0.425 µM) | 0.0039 (≈ 0.00663 µM) | 0.00024 (≈ 0.000408 µM) | 64 (≈ 109 µM) | > 64
CCCCCc1ccc(C(=O)Nc2ccc(-n3cnn(CC(O)(Cn4cncn4)c4ccc(F)cc4F)c3=O)cc2)cc1 (single isomer, unassigned) | > 64 | > 64 | > 64 | > 64 | > 64 | 4 (≈ 6.81 µM) | > 64 | > 64
